From ChEMBL document CHEMBL4359895, “Discovery and biological evaluation of darolutamide derivatives as inhibitors and down-regulators of wild-type AR and the mutants” (Eur J Med Chem, 2019)

Tests used:
LNCaP = assay: Antiproliferative activity against human LNCAP expressing AR assessed as reduction in cell viability incubated for 6 days by CCK-8 assay; assay type: functional, cell-based; conditions: 144 h
Method in brief: (§1)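 Cell proliferation assay run on LNCaP/AR, VCaP, 22Rv1, PC-3 and L-02 cells, with PC-3 and L-02 serving as AR-independent toxicity controls. IC50 fitted in GraphPad Prism 5 as the mean of at least two experiments, each in duplicate. Deviations under 35%.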

VCaP = assay: Antiproliferative activity against human VCaP expressing AR assessed as reduction in cell viability incubated for 6 days by CCK-8 assay; assay type: functional, cell-based; conditions: 144 h; method in brief: as §1
CWR22R = assay: Antiproliferative activity against human 22Rv1 expressing AR assessed as reduction in cell viability incubated for 6 days by CCK-8 assay; assay type: functional, cell-based; conditions: 22Rv1, 144 h; method in brief: as §1
PC-3 = assay: Cytotoxicity against human PC3 assessed as reduction in cell viability incubated for 6 days by CCK-8 assay; assay type: cell-based; conditions: PC-3, 144 h; method in brief: as §1

Row | IC50 (LNCaP) | IC50 (VCaP) | SMILES | IC50 (CWR22R) | IC50 (PC-3)
1 | 1.91 µM | 1.58 µM | C[C@@H](Cn1ccc(-c2ccc(C#N)c(Cl)c2)n1)Nc1cc2ccccc2cn1 | 12 µM | –
2 | 2.28 µM | 12.4 µM | C[C@@H](Cn1ccc(-c2ccc(C#N)c(Cl)c2)n1)Nc1cncc2ccccc12 | – | –
3 | 1.13 µM | – | CC(=O)c1cc(C(=O)N[C@@H](C)Cn2ccc(-c3ccc(C#N)c(Cl)c3)n2)n[nH]1 | > 30 µM | > 30 µM
4 | 0.97 µM | > 30 µM | C[C@H](Cn1ccc(-c2ccc(C#N)c(Cl)c2)n1)Nc1ncnc2ccccc12 | 9.71 µM | –
5 | 1.81 µM | 2.19 µM | C[C@@H](Cn1ccc(-c2ccc(C#N)c(Cl)c2)n1)NC(=O)c1ccccc1F | – | > 30 µM
6 | 1.87 µM | 1.94 µM | C[C@@H](Cn1ccc(-c2ccc(C#N)c(Cl)c2)n1)Nc1cnc2ccccc2c1 | 6.04 µM | –
7 | 0.87 µM | 28.1 µM | C[C@@H](Cn1ccc(-c2ccc(C#N)c(Cl)c2)n1)Nc1cccc2ccccc12 | > 30 µM | –
8 | 4.81 µM | 2.41 µM | C[C@@H](Cn1ccc(-c2ccc(C#N)c(Cl)c2)n1)Nc1ccnc2ccccc12 | 4.29 µM | –
9 | 1.83 µM | – | C[C@@H](Cn1ccc(-c2ccc(C#N)c(Cl)c2)n1)NC(=O)c1ccccc1 | – | > 30 µM
10 | 3.41 µM | 1.54 µM | COc1ccc(C(=O)N[C@@H](C)Cn2ccc(-c3ccc(C#N)c(Cl)c3)n2)cc1 | – | > 30 µM

More lines, now with the values behind:

Row | SMILES | IC50 (LNCaP) | IC50 (VCaP) | IC50 (CWR22R) | IC50 (PC-3)
11 | C[C@@H](Cn1ccc(-c2ccc(C#N)c(Cl)c2)n1)Nc1ccncc1 | 2.56 µM | 9.9 µM | 11.5 µM | –
12 | C[C@@H](Cn1ccc(-c2ccc(C#N)c(Cl)c2)n1)Nc1cccc2cccnc12 | 0.79 µM | > 30 µM | > 30 µM | –
13 | C[C@@H](Cn1ccc(-c2ccc(C#N)c(Cl)c2)n1)Nc1cccc2cnccc12 | 0.87 µM | > 30 µM | 21.2 µM | –
14 | C[C@@H](Cn1ccc(-c2ccc(C#N)c(Cl)c2)n1)Nc1nccc(Cl)n1 | 1.4 µM | > 30 µM | > 30 µM | > 30 µM
15 | CC(O)c1cc(C(=O)N[C@H](C)Cn2ccc(-c3ccc(C#N)c(Cl)c3)n2)n[nH]1 (stereo not given in full) | 1.65 µM | – | > 30 µM | > 30 µM
16 | COC(=O)/C=C/C(=O)N[C@@H](C)Cn1ccc(-c2ccc(C#N)c(Cl)c2)n1 | 2.46 µM | 5.23 µM | – | > 30 µM
17 | C[C@@H](Cn1ccc(-c2ccc(C#N)c(Cl)c2)n1)NS(=O)(=O)c1cn(C)cn1 | > 30 µM | 13.6 µM | – | > 30 µM
18 | C[C@@H](Cn1ccc(-c2ccc(C#N)c(Cl)c2)n1)Nc1ccccn1 | 1.11 µM | – | > 30 µM | –
19 | CC(=O)c1ccc(S(=O)(=O)N[C@@H](C)Cn2ccc(-c3ccc(C#N)c(Cl)c3)n2)cc1 | 5.23 µM | 3.95 µM | – | > 30 µM
20 | CC(=O)c1cccc(NC(=O)C(C)Cn2ccc(-c3ccc(C#N)c(Cl)c3)n2)c1 (racemic) | 1.54 µM | 2.98 µM | – | > 30 µM
21 | C[C@@H](Cn1ccc(-c2ccc(C#N)c(Cl)c2)n1)Nc1ccc2ncccc2c1 | 13 µM | > 30 µM | – | –
22 | CC(Cn1ccc(-c2ccc(C#N)c(Cl)c2)n1)C(=O)Nc1cc[nH]n1 (racemic) | > 30 µM | > 30 µM | – | > 30 µM
23 | C[C@@H](Cn1ccc(-c2ccc(C#N)c(Cl)c2)n1)Nc1ccc2c(ccn2C)c1 | 0.49 µM | 2.13 µM | 12 µM | –
24 | C[C@@H](Cn1ccc(-c2ccc(C#N)c(Cl)c2)n1)NC(=O)C1CC(=O)C1 | 3.04 µM | 22.5 µM | – | > 30 µM
25 | C[C@@H](Cn1ccc(-c2ccc(C#N)c(Cl)c2)n1)Nc1ccc2cnccc2c1 | 0.51 µM | 2.26 µM | 2.98 µM | –
26 | C[C@@H](Cn1ccc(-c2ccc(C#N)c(Cl)c2)n1)NS(=O)(=O)c1cccnc1 | 6.14 µM | 2.45 µM | – | > 30 µM
